SMILES strings stand for the structures. A value given as a limit tells only on which side of the number the result lay.

In series [1] the test system is Leishmania donovani. In words: Drug level per mg of protein in miltefosine-sensitive Leishmania donovani promastigotes at 15 uM after 2 hrs. The format is ADME, organism-based. The settings on record: in vivo. The gist of the method:
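Late-exponential L. donovani promastigotes (MHOM/ET/67/L82) washed twice in Hanks+Glc, resuspended at 1.5 × 10^7 parasites mL-1 in the same medium with the analogue, incubated 2 h at 26 °C to reach steady intracellular accumulation. Analogue extracted and quantified by HPLC against calibration plots; expressed per mg protein.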

Series [2] relates to Leishmania donovani. Briefly: Intracellular drug concentration in miltefosine-sensitive Leishmania donovani promastigotes at 7.5 uM after 2 hrs. The settings on record: in vivo.
Series [3] relates to Leishmania donovani. Briefly: Antileishmanial activity against miltefosine-resistant Leishmania donovani MHOM/ET/67/L82R40 promastigotes by MTT assay. Particulars: read-out: LD50 (the source's name). The format is functional. The method in brief:
(§1)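 Promastigotes from late exponential phase, washed twice, seeded at 2 × 10^6 parasites mL-1 in RPMI with 10% heat-inactivated FCS and 2 mM glutamine, exposed to compound 72 h at 26 °C. Washed in Hanks+Glc, MTT 0.5 mg mL-1 for 2 h at 26 °C, formazan dissolved in 10% SDS overnight at 37 °C, A595. Triplicates, two or more experiments; LD50 with SE.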
(Tetrazolium dyes change colour on reduction, which living cells bring about.)

Series [4] has as its system Leishmania donovani. In words: Antileishmanial activity against miltefosine-sensitive Leishmania donovani MHOM/ET/67/L82 promastigotes by MTT assay. The format is functional. Particulars: read-out: LD50 (the source's name). The gist of the method:
as §1

For another series, the system named is Leishmania pifanoi. Briefly: Antileishmanial activity against miltefosine-sensitive Leishmania pifanoi MHOM/VE/60/Ltrod amastigotes by MTT assay. Particulars: read-out: LD50 (the source's name). The class given is functional. The method in brief:
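Axenic amastigotes from late exponential phase, washed twice, seeded at 2 × 10^6 parasites mL-1 in growth medium with compound for 120 h at 32 °C. Then washed in Hanks+Glc, given 0.5 mg mL-1 MTT for 2 h at 32 °C, SDS 10% overnight at 37 °C, absorbance 595 nm. Triplicates, repeated at least twice; LD50 (50% proliferation inhibition) with SE.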

`C[N+](C)(C)CCOP(=O)([O-])OCCCCCC#C/C=C/C=C/C=C/c1ccccc1` had a Drug uptake with Leishmania donovani [1] of 7.6 nmol/mg. In the series with Leishmania donovani [2], this compound gave an Intracellular concentration of 0.7 mM. The LC50 in the series on Leishmania donovani [3] is > 60 µM; in the series on Leishmania donovani [4], 29.6 µM; with Leishmania pifanoi it was 26.5 µM.

For `C[N+](C)(C)CCOP(=O)([O-])OCCCCC/C=C/C=C/C=C/C=C/c1ccccc1`, the LC50 was > 60 µM in the series with Leishmania donovani [3], 28.6 µM in the series on Leishmania donovani [4] and 26 µM in the series on Leishmania pifanoi.

As for `CCCCCCCCCCCCCCCCOP(=O)([O-])OCC[N+](C)(C)C` [MILTEFOSINE], the LC50 in the series with Leishmania donovani [3] was > 60 µM; in the series on Leishmania donovani [4] it was 12.5 µM; with Leishmania pifanoi it was 26.3 µM.

As to `COC(COCCCCCCC/C=C/C=C/C=C/C=C/c1ccccc1)COP(=O)([O-])OCC[N+](C)(C)C` (racemic), the LC50 in the series with Leishmania donovani [3] was > 60 µM; in the series on Leishmania donovani [4] it was 9 µM; with Leishmania pifanoi it was 22.5 µM.

As for `OCCCCCC#C/C=C/C=C/C=C/c1ccccc1`, the LC50 in the series on Leishmania donovani [3], with Leishmania donovani [4] and with Leishmania pifanoi was > 150 µM throughout.
